Efflux pump mplx: blocks antifungal efflux pumps in multiplex yeast assay; inhibition, % at 10 µM; 330,000 compounds, 0.44% hits; AID 485275; S. cerevisiae Candida pump triplex, Nile Red efflux;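 active = plate passing quality check with inhibition over a set limit, or well fluorescence over plate mean plus 4 SD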;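 also: Nile Red retained in pooled yeast measured as flow cytometry median fluorescence; 0% = buffer negative control and 100% = Enniatin B positive control; higher means more Nile Red kept so more efflux inhibition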
ASAP1 GAP inh: blocks human ASAP1-stimulated Arf1 GTP hydrolysis; 360,000 compounds, 0.19% hits; Q9ULH1; GDP FP detection; inhibition, % at 16.5 µM; in the data active = inhibition above about 25%;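 also: 0% = vehicle with enzyme and substrate and 100% = no enzyme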
Target sequence (Q9ULH1 325-724 limits assumed): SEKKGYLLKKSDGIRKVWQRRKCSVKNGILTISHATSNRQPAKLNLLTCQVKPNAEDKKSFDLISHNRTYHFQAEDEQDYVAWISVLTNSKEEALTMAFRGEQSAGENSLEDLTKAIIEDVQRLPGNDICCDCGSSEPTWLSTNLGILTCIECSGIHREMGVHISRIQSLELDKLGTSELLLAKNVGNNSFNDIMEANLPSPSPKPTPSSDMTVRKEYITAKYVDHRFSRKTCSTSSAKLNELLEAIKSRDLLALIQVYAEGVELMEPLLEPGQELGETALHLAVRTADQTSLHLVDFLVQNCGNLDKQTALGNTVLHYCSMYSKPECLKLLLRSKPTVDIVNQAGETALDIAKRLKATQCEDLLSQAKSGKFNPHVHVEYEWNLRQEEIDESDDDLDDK
ARFGAP1 inhibitor: inhibitors of rat ARFGAP1. inhibition, % at 16.5 µM. AID 651572. Arfgap1-stimulated ARF1 GTP hydrolysis, GDP FP detection. 360,000 compounds, 0.26% hits. Q62848;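 active = inhibition above a per-plate limit, mean inhibition of low control wells plus 3 SD, cut at about 25% in these data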;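 also: 0% = DMSO wells with enzyme and 100% = wells lacking Arfgap1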
Target sequence (Q62848 1-136 limits assumed): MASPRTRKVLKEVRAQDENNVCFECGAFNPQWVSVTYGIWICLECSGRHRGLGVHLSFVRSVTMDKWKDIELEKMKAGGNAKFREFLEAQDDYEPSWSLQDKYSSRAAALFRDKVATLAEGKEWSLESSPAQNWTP
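Material – truncated rat Arfgap1 GAP domain · Buffer or medium – HEPES-based buffer, pH 7.5 · Reagent – human ARF1(Δ1-17)-GTP substrate · Dosing – 16.5 µM single point, 1.26% DMSO · Schedule – GTP hydrolysis reaction 2 h at 25 °C · Technique – GDP detection by fluorescence polarization · Benchmarks – No-Arfgap1 wells (100%) versus DMSO full-reaction wells (0%) · Repeats – single replicate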
Rtt109 Vps75: C. albicans Rtt109 histone acetyltransferase inhibition; AID 540336; inhibition, % at 34.9 µM; purified Rtt109/Vps75, ThioGlo CoA-SH fluorescence, 4 h; 330,000 compounds, 0.16% hits; Q5AAJ8;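 active = inhibition of at least 50% in every replicate; inconclusive = best replicate reaches 50% inhibition but some replicates fall short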
FGF22 binding: shifts melting point of recombinant human FGF22 | Q9HCT0 | activity (Tm shift, normalised), % at 9.99 µM | 340,000 compounds, 1.5% hits | recombinant FGF22 thermal shift, SYPRO orange fluorescence; percent of sucrose octasulfate shift, DMSO zero | AID 651658;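 active = mean Tm shift, scaled 0 neutral to 100 positive control, at about 1.3% or above, every replicate too, limit read from the data; inconclusive = no clear call, values can overlap the other calls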
The depositor's hits bear a star; ? = inconclusive; . = not tested or not shown; ! = not confirmed by another sample. Rows were chosen to be rich in hits. Some 1.9% of all compounds tested hit in one or more screens of this group.

SMILES | Efflux pump mplx | ASAP1 GAP inh | ARFGAP1 inhibitor | Rtt109 Vps75 | FGF22 binding
CN1CCN(C(=O)C[C@H]2CC[C@H]3[C@@H](COC[C@@H](O)CN3Cc3cccc(F)c3)O2)CC1 | . | 0 | -3 | . | 43*!
CC1Oc2ccccc2N(CC(=O)NCc2ccc3c(c2)OCO3)C1=O (configuration not stated) | 0 | -10 | -8 | -5 | 43*
Cc1ccc(C(=O)NNC(=O)C2CSC3(C)CCC(=O)N23)cc1 (configuration not stated) | 0 | -13 | 0 | -3 | 0
Cc1cc(C(=O)COC(=O)C23CC4CC(CC(O)(C4)C2)C3)c(C)n1-c1c(C)n(C)n(-c2ccccc2)c1=O | 0 | 4 | 2 | 4 | 0
CC(=O)c1cc2c(cc1N(C(=O)Cn1nnc3ccccc31)C(C(=O)NCCC(C)C)c1cccnc1)OCO2 (configuration not stated) | 0 | 8 | -6 | -1 | 0
Cc1nnc(SC2CC(=O)N(c3ccccc3)C2=O)s1 (configuration not stated) | 0 | 10 | 6 | 100* | .
CCOC(=O)N1CCN(S(=O)(=O)c2ccc(OC)c3ccccc23)CC1 | 0 | -1 | -2 | 2 | .
CN1CCC(=NNC(=O)c2cn(-c3ccccc3)nc2-c2ccccc2)CC1 | 0 | 9 | 3 | . | 43*
O=C1N=C(N2CCCC2C(=O)O)S/C1=C\c1ccco1 (configuration not stated) | 0 | -4 | 0 | 17 | 43*
C[C@@H]1CN([C@H](C)CO)C(=O)c2cccc(NC(=O)C3CCOCC3)c2O[C@H]1CN(C)C(=O)Nc1ccc(C(F)(F)F)cc1 | . | . | . | . | 0
COc1ccccc1CNc1nc(-c2cc(C)n(C)c2C)cs1 | . | . | . | 10 | .
Cc1ccc(/C=N/NC(=O)c2csc3c2CCCC3)cc1 | 0 | -14 | -5 | 5 | .
Cc1cccc(C)c1N=Cc1c(C(F)(F)F)[nH][nH]c1=O | 0 | -2 | -4 | -7 | 43*
COc1cc(/C=C/C(=O)O)cc(S(=O)(=O)Nc2cccc(S(=O)(=O)N3CCOCC3)c2)c1OC | 0 | 5 | -3 | 7 | 0
Cc1cc(C)c(NC(=O)c2ccccc2C(=O)c2ccccc2)c(C)c1 | 0 | -9 | 13 | -3 | 43*
Cc1ccc(Nc2nc3ccccc3s2)cc1 | 1 | 12 | 0 | -5 | 1.5*
COc1ccc(/C=N/NC(=O)C(=O)NCc2cccnc2)cc1 | 0 | 2 | 8 | -7 | 44*
COc1ccc(CCNC(=O)CN(c2cccc([N+](=O)[O-])c2)S(C)(=O)=O)cc1OC | 0 | 7 | 2 | 4 | 0
O=C(O)c1ccc(N2C(=O)c3ccccc3C2=O)cc1[N+](=O)[O-] | . | -1 | 3 | . | 43*
C/C(=C\c1ccccc1)CN1CCN(Cc2ccc(C)o2)C(CCO)C1 (configuration not stated) | 0 | 8 | 2 | -1 | 44*
CCc1cc2c(nc1CC)CCCN2S(=O)(=O)c1c(C)noc1C | . | -14 | -2 | . | 43*
COc1ccc(CC(=O)OCC(=O)Nc2ccc3c(c2)OCO3)cc1 | 0 | 0 | -2 | 6 | 43*
COc1cc(C(=O)Nc2nc3ccc(C)cc3s2)ccc1OCc1c(C)noc1C | 0 | 2 | 11 | -8 | .
CN=c1scc(-c2cccs2)n1/N=C/c1ccc(O)c(O)c1O | 0 | -2 | 4 | -6 | 43*
Cc1ccc(NC(=O)C2CCCN(c3ncnc4c3nc3n4CCCCC3)C2)nc1 (configuration not stated) | 0 | 4 | -2 | 8 | -1
SMILES | Efflux pump mplx | ASAP1 GAP inh | ARFGAP1 inhibitor | Rtt109 Vps75 | FGF22 binding
CCC(=O)Nc1sc2c(c1C(N)=O)CCN(C(C)=O)C2 | 0 | 12 | -1 | -1 | 0
O=C1C(Cl)=C(N2CCOCC2)C(=O)N1c1cccc(C(F)(F)F)c1 | 0 | 3 | 12 | ? | 0
O=C(CSc1nnnn1C1CCCCC1)Nc1ccc(F)cc1 | 0 | 18 | 17 | 1 | 43*
CCN(C[C@H]1N[C@@](CC)(C(=O)OC)[C@H]2C(=O)N(C)C(=O)[C@@H]12)C(=O)c1ccc(F)cc1 | 0 | 0 | 0 | 1 | 1
Nc1ccc(C(=O)OCC(=O)N2CCOCC2)cc1[N+](=O)[O-] | 0 | 3 | -3 | -5 | 43*
Cc1ccccc1OCC(=O)NCC(=O)OCC(=O)c1ccc([N+](=O)[O-])cc1 | 0 | 18 | -7 | 130* | 0
Cc1ccccc1CSCC(=O)NCCSc1ccccn1 | 0 | -10 | 2 | -1 | 44*
COc1cc(C(=O)Nc2cccc(-c3nnc(-c4ccco4)o3)c2)ccc1OC(C)=O | 0 | -1 | 16 | 3 | 44*
Cc1cc(O)c(-c2cc(C(=O)Nc3ccc(S(=O)(=O)N4CCOCC4)cc3)[nH]n2)cc1C | 0 | 2 | 9 | -4 | .
Cc1cc(Oc2ccc(=O)n(C)n2)nc(SCc2ccccc2)n1 | 0 | 2 | -10 | 9 | 43*
CCc1ccc(C(C)NC(=O)/C=C/c2ccc(Br)cc2)cc1 (configuration not stated) | 0 | -14 | -3 | 2 | .
COc1cccc2c(SCC(=O)N/N=C/c3ccc(O)cc3O)cc(C)nc12 | . | -6 | 11 | -23 | 3.0*
CCCc1cc(C(=O)OC)c(NC(=O)CCCC(=O)O)s1 | 0 | -2 | -10 | -6 | 44*
Cc1noc(C)c1S(=O)(=O)N(C)C[C@@H]1Oc2ccc(NC(=O)Cn3cnnn3)cc2C(=O)N([C@@H](C)CO)C[C@@H]1C | . | . | . | . | 0
COc1ccc(N2CCCn3c2nc2c3c(=O)n(CCCc3ccccc3)c(=O)n2C)cc1 | 0 | -12 | -6 | . | .
COc1cc(OC)cc(-c2c(-c3ccc(F)cc3)c3cc(-c4ccc(OC)nc4)ccc3n2C)c1 | 0 | 3 | 0 | 14 | 0
C[C@H]1CN([C@@H](C)CO)C(=O)CCCn2nncc2CO[C@H]1CN(C)C(=O)CCC(F)(F)F | . | 4 | -5 | . | 0
